Consider 17 compounds from ChEMBL document CHEMBL1156073, “Hydroxamic acids as a novel family of serine racemase inhibitors: mechanistic analysis reveals different modes of interaction with the pyridoxal-5'-phosphate cofactor” (J Med Chem, 2009).

pIC50, pKi: −log10 of the molar value. Calls of active or inactive are those of the source. The calls are words filed in the database; no cut-off is given here.

Data set [1] concerns the target T1, Serine racemase (Mus musculus) (UniProt Q9QZX7).
T1 sequence (whole entry): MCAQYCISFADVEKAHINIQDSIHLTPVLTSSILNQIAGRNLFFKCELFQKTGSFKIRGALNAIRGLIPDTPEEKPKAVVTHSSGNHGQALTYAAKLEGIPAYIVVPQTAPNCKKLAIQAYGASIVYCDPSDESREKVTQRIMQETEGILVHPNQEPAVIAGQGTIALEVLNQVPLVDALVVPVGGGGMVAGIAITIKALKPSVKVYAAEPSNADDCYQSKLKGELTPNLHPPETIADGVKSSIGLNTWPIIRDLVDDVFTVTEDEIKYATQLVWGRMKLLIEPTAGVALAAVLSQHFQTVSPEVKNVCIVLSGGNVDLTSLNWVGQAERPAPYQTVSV
In words: Inhibition of mouse recombinant serine racemase expressed in Escherichia coli MC1061 assessed as formation of D-serine at 5 mM after 30 mins by HPLC analysis. In outline:
(§1)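 Mouse SR (E. coli MC1061, arabinose-induced, three-step chromatography, ~90% pure) incubated in pH 8.0 buffer with 10 μM PLP, 1 mM ATP, 1 mM MgCl2, 5 mM DTT. Screening used 5 mM L-serine and 5 mM test compound; IC50 runs varied inhibitor at 5 mM L-serine. 30 min at 37 C, stopped with 0.3 M HClO4; D-serine quantified by HPLC. Duplicate or triplicate runs.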

The nature of data set [2]: Binding affinity to pyridoxal-5'-phosphate assessed as formation of syn- and anti-PLP-aldoxime by NMR spectroscopy. Summed up:
(§2)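 Compound and PLP solutions prepared in 100 mM phosphate buffer in D2O, pD held near 8.0; chemical shifts followed by NMR after mixing.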

Data set [3] is described as follows: Binding affinity to pyridoxal-5'-phosphate assessed as formation of PLP-aldoxime by ESI-MS analysis. In outline:
(§3)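 Compound weighed into PLP stock at about 1:1 molar ratio with PLP, with or without 200 mM ammonium sulfate pH 8.0. Mixture diluted 40- to 100-fold in water and analysed by ESI-MS in negative ion mode.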

Data set [4] can be described thus: Binding affinity to pyridoxal-5'-phosphate assessed as formation of PLP-aldoxime at 5 mM after 1 hr by UV/vis spectroscopy. In outline: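 PLP and compound solutions in 100 mM phosphate buffer pH 8.0 mixed 1:1, giving 300 μM PLP and 5 mM compound final. Incubated 1 h at room temperature, then absorbance scanned from 310 to 500 nm.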
For data set [5], the target named is T1, Serine racemase (Mus musculus). In words: Inhibition of mouse recombinant serine racemase expressed in Escherichia coli MC1061 assessed as formation of D-serine at 5 mM in phosphate buffer of pH 8 treated for 15 to 20 mins before addition of substrate by HPLC analysis in presence of 10 uM PLP.
The target in data set [6] is T2, Alanine racemase (Geobacillus stearothermophilus) (UniProt P10724).
T2 sequence (whole entry): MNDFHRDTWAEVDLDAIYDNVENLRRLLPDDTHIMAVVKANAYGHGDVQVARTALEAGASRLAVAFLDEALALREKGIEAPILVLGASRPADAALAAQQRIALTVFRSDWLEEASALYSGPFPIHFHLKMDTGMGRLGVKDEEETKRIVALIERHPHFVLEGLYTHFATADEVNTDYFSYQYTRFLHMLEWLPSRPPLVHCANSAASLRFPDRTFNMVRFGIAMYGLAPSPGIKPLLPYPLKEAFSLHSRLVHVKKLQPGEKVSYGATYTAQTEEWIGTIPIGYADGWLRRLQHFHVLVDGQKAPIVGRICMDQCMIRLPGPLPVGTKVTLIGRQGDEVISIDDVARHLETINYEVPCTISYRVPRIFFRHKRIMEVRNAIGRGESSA
In words: Inhibition of Bacillus stearothermophilus alanine racemase assessed as formation of L-alanine at 5 mM in phosphate buffer of pH 8 treated for 15 to 20 mins before addition of substrate by HPLC analysis in presence of 10 uM PLP. In outline:
(§4)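 Enzyme in 50 mM phosphate buffer pH 8.0 with 10 μM PLP, preincubated with 5 mM inhibitor at room temperature for 15-20 min. Substrate added near KM: alanine racemase 5 mM D-alanine (L-alanine formed); SDH 50 mM L-serine (SDH partially purified, ~50%, from E. coli BL21-RIL); transaminase 5 mM L-aspartic acid plus 5 mM α-ketoglutarate. Products analysed by HPLC.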

Data set [7] can be described thus: Chemical stability assessed as hydrolysis-associated hydroxylamine formation at 0.5 mM after 1 hr in phosphate buffer of pH 7.4. Format: physicochemical. The following applies: pH 7.4, 1 h, 500 µM. Summed up:
(§5)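 Compound at 0.5 mM or 0.05 mM, diluted from fresh 10 mM stocks, held in 100 mM phosphate buffer pH 8.0 or 7.4 at room temperature for 0, 30 or 60 min. Picrylsulfonic acid then added; released hydroxylamine read as absorbance at 494 nm 15 min later.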

The nature of data set [8]: Inhibition of broad-range bacterial transaminase assessed as formation of L-glutamic acid at 5 mM in phosphate buffer of pH 8 treated for 15 to 20 mins before addition of substrate by HPLC analysis in presence of 10 uM PLP. In outline: as §4
In data set [9] the target is T3, Serine racemase (Homo sapiens) (UniProt Q9GZT4).
T3 sequence (whole entry): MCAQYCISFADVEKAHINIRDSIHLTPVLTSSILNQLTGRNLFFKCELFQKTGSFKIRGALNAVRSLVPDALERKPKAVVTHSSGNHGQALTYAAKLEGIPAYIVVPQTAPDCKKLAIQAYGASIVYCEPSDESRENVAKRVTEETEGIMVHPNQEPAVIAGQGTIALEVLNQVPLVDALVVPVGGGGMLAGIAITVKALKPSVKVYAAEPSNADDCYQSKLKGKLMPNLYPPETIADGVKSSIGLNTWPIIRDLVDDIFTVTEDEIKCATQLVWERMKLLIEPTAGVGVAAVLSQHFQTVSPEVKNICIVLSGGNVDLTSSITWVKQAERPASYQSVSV
The data set can be described thus: Inhibition of human recombinant serine racemase assessed as formation of D-serine at 5 mM in phosphate buffer of pH 8 treated for 15 to 20 mins before addition of substrate by HPLC analysis in presence of 10 uM PLP. Summed up: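 Recombinant human SR assayed as for mouse SR: pH 8.0 buffer with 10 μM PLP, 1 mM ATP, 1 mM MgCl2, 5 mM DTT, 5 mM L-serine and 5 mM compound. Incubated 30 min at 37 C, stopped with HClO4; D-serine measured by HPLC.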

Data set [10] in a line: Binding affinity to pyridoxal-5'-phosphate assessed as compound remaining after 12 days by NMR spectroscopy. In outline:
as §2

The target in data set [11] is T4, L-serine dehydratase/L-threonine deaminase (Rattus norvegicus) (UniProt P09367).
T4 sequence (whole entry): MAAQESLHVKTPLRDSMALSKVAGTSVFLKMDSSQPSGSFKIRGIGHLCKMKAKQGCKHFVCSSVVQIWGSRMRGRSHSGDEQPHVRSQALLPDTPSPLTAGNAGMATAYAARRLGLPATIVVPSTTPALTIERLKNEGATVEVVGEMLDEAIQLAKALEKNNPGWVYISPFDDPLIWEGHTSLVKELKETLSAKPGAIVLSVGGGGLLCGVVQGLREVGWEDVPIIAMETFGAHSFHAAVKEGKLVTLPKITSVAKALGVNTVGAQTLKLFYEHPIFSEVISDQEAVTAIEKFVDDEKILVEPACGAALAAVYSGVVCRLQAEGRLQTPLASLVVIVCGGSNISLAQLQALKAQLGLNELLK
The data set can be described thus: Inhibition of rat SDH expressed in Escherichia coli BL21-RIL assessed as formation of pyruvate at 5 mM in phosphate buffer of pH 8 treated for 15 to 20 mins before addition of substrate by HPLC analysis in presence of 10 uM PLP. In outline: as §4

Data set [12] in a line: Chemical stability assessed as hydrolysis-associated hydroxylamine formation at 0.5 mM after 1 hr in phosphate buffer of pH 8. Format: physicochemical. Conditions: pH 8, 1 h, 500 µM. In outline:
as §5

Data set [13] can be described thus: Binding affinity to 30 mM pyridoxal-5'-phosphate assessed as formation of PLP-aldimine by ESI-MS analysis.
Data set [14] is described as follows: Binding affinity to pyridoxal-5'-phosphate assessed as formation of PLP-aldimine at active site by ESI-MS analysis. Summed up:
as §3

A short description of data set [15]: Binding affinity to pyridoxal-5'-phosphate assessed as formation of syn- and anti-PLP-aldoxime after 20 hrs by NMR spectroscopy. In outline: as §2
Data set [16] has as its target T5, Serine racemase (Mus musculus, UniProt Q9QZX7).
T5 sequence (Q9QZX7 whole entry): T1 sequence (whole entry)
The data set can be described thus: Inhibition of mouse recombinant serine racemase expressed in Escherichia coli MC1061 assessed as formation of D-serine after 30 mins by HPLC analysis. Summed up:
as §1

The nature of data set [17]: Chemical stability assessed as hydrolysis-associated hydroxylamine formation at 0.05 mM after 1 hr in phosphate buffer of pH 7.4. The following applies: pH 7.4, 1 h, 50 µM. Format: physicochemical. In outline: as §5
Data set [18] is described as follows: Chemical stability assessed as hydrolysis-associated hydroxylamine formation at 0.05 mM after 1 hr in phosphate buffer of pH 8. The following applies: pH 8, 1 h, 50 µM. It counts as physicochemical. In outline:
as §5

The target of data set [19] is T5, Serine racemase. The data set can be described thus: Inhibition of mouse recombinant serine racemase transfected in bacterial expression system.
Data set [20] deals with T1, Serine racemase (Mus musculus). In words: Inhibition of mouse recombinant serine racemase expressed in Escherichia coli MC1061 assessed as formation of D-serine at 5 mM treated for 15 to 20 mins before addition of substrate by HPLC analysis in presence of increasing concentration of PLP.
Data set [21] has the same target. In words: Inhibition of mouse recombinant serine racemase expressed in Escherichia coli MC1061 assessed as formation of D-serine after 30 mins by Linewaver-burk and Eadie-Hofstee plot analysis. Summed up:
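Mouse SR racemization at varied L-serine and inhibitor concentrations, pH 8.0, 10 μM PLP, 30 min at 37 C. End-point HPLC measured D-serine peak area relative to a glycine internal standard, in triplicate. Global nonlinear fit followed by linear transformation.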

Data set [22] deals with T3, Serine racemase (Homo sapiens). The data set can be described thus: Inhibition of human recombinant serine racemase assessed as formation of D-serine at 5 mM treated for 15 to 20 mins before addition of substrate by HPLC analysis in presence of increasing concentration of PLP.

As to `CC(=O)NO`, the inhibition entry in data set [1] was “inactive”. Moreover, the outcome in data set [2] was Active. For the same compound, the outcome in data set [3] and in [4] was inactive.

Consider `O=C(NO)C(=O)NO`, for which the inhibition result in [5], in data set [6], in [1], in data set [8], in data set [9] and in [11] was “inactive” throughout. Also, the Stability result in data set [7] and in [12] was “Stable” throughout. The result in [2], in data set [3] and in [4] was inactive. In data set [10], the Activity was found to be 20%.

On to `NC(CO)C(=O)NO` (centres undefined), for which the result in data set [13] was Active. The inhibition entry in data set [1] was “inactive”. In addition, the result in [14] was inactive.

As to `Nc1ccc(C(=O)NO)cc1`, the inhibition result in data set [1] was “inactive”.

`NCC(=O)NO`: the outcome in data set [13] was Active. Further, the inhibition entry in data set [1] was “inactive”. Also, the result in data set [14] was inactive.

On to `O=C(CCCCC(=O)NO)NO`, for which the inhibition result in [1] was “inactive”. Further, the Stability entry in data set [7] and in data set [12] was “Stable” each time. Besides, the outcome in data set [2], in [15], in data set [3] and in data set [4] was inactive.

`O=C(CCCC(=O)NO)NO` [GLUTARODIHYDROXAMIC ACID]: on Serine racemase [16], the pIC50 (commonly the IC50 on a negative log10 scale, so that one unit is a factor of ten) was 3.77. Further, the result in [15], in data set [3] and in data set [4] was Active. The Stability result in data set [17] and in data set [18] was “Unstable” in each case.

`N[C@@H](C(=O)O)[C@H](O)C(=O)O`: on Serine racemase [19], the negative-log Ki (pKi) (as a rule, −log10 of the Ki, conventionally taken in molar units) was 4.37.

`N[C@@H](CO)C(=O)O`: in [13], the outcome was Active.

On to `NCC(=O)O`, for which the result in [13] was Active.

In the case of `O=C(CCC(=O)NO)NO` [SUCCINODIHYDROXAMIC ACID], the inhibition entry in data set [5] is “Active”. Moreover, the inhibition entry in data set [20] and in data set [22] was “inactive” in each case. For the same compound, the result in data set [2], in data set [3] and in [4] was Active. Besides, the negative logarithm of the IC50 (pIC50) at Serine racemase [16] was 4.05. Moreover, the Ki (commonly the equilibrium dissociation constant of an inhibitor or competing ligand from its target) in data set [21] came to 3.6 µM. The Stability result in data set [17] and in data set [18] was “Unstable” throughout.

For `O=C(CCCCCCC(=O)Nc1ccccc1)NO`, the inhibition entry in [1] is “inactive”. In addition, the outcome in data set [2] was Active. Also, the result in data set [4] was inactive.

For the compound `O=C(CCCCCCC(=O)NO)NO` [SUBEROHYDROXAMIC ACID], the inhibition result in data set [1] was “inactive”. Further, the Stability entry in data set [7] and in [12] was “Stable” in each case. In addition, the outcome in data set [2], in data set [15] and in [3] was inactive.

Take `CC(O)C(N)C(=O)NO` (centres undefined): the result in data set [13] was Active. For the same compound, the inhibition result in data set [1] is “inactive”. Also, the outcome in data set [14] was inactive.

`O=C(NO)c1ccc([N+](=O)[O-])cc1`: the inhibition entry in data set [1] was “inactive”.

For the compound `O=C(O)CC(=O)O` [MALONIC ACID], the pKi on Serine racemase [19] was 4.15.

As for `O=C(NO)c1ccc(Cl)cc1`, in [1], the inhibition entry was “inactive”.
